According to ChEMBL document CHEMBL2086292, “Chalcogenopyrylium compounds as modulators of the ATP-binding cassette transporters P-glycoprotein (P-gp/ABCB1) and multidrug resistance protein 1 (MRP1/ABCC1)” (J Med Chem, 2012):
Where “and” joins values, the source holds several entries; their conditions need not be identical. Identical values can stand only once.

Experiments:
MDCK-II [1] = experiment: Inhibition of P-gp expressed in MDCK2-MDR1 cells at 5 uM by calcein AM accumulation assay relative to LSN 335984; format: cell-based
Procedure, shortened: (§1)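 MDCKII cells transfected with wild-type human MDR1, seeded at 40000 cells/well and used on day 4. Washed in DPBS with 10 mM HEPES pH 7.4, then compound in the same buffer 30 min at 37 °C. Replaced with compound plus 0.5 μg/mL calcein AM for a further 20 min. Fluorescence read at Ex 485/Em 530 nm. Signal expressed relative to 5 μM LSN 335984, taken as complete inhibition; vehicle 0.25% DMSO. IC50 from 1:1 serial dilutions by variable-slope sigmoidal fit.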

MDCK-II [2] = experiment: Inhibition of P-gp expressed in MDCK2-MDR1 cells at 25 uM by calcein AM accumulation assay relative to LSN 335984; format: cell-based; procedure, shortened: as §1
[3] = molecular target: T1, MRP1 (Multidrug resistance-associated protein 1) (Homo sapiens, UniProt P33527); experiment: Inhibition of human MRP1 mediated uptake of [3H]E2-17betaG in HEK cell membrane vesicles at 30 uM by liquid scintillation counting relative to control; format: cell membranes, HEK293; conditions: HEK cell membrane vesicles with human MRP1, probe [3H]E2-17betaG
Procedure, shortened: (§2)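 Inside-out membrane vesicles from HEK cells stably transfected with human MRP1. Vesicle protein (2 μg) incubated in Tris-sucrose buffer pH 7.4 with 400 nM [3H]E2-17βG, 4 mM ATP or AMP and 10 mM MgCl2, 3 min at 37 °C, in duplicate; DMSO ≤1% final. Stopped by ice-cold dilution and rapid filtration, then scintillation counted. ATP-dependent uptake taken as ATP minus AMP values; inhibition reported as percent.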

P-gp (ABCB1) = P-gp (ABCB1) (Homo sapiens, UniProt P08183); experiment: (§3) Induction of ATPase activity of human His10-tagged P-gp expressed in BHK cells assessed as inorganic phosphate release after 30 mins relative to control; format: cell-based; conditions: human His10-tagged P-gp expressed in BHK cells, read-out: FC
Procedure, shortened: (§4)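 Human P-gp with C-terminal His10 tag, stably expressed in BHK cells, purified by Ni-chelate chromatography and mixed 1:1 with 10 mg/mL sheep brain phosphatidylethanolamine in TBS (10 mM Tris/HCl pH 7.4, 150 mM NaCl), then sonicated. Compound titrated, 30 min at 37 °C. Inorganic phosphate released from ATP measured. Vmax expressed as fold over basal activity; KM is the concentration giving half-maximal stimulation.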

[4] = molecular target: T1, MRP1 (Multidrug resistance-associated protein 1); experiment: Inhibition of human MRP1-mediated uptake of [3H]E2-17betaG in HEK cell membrane vesicles at 1 uM by liquid scintillation counting relative to control; format: cell membranes, HEK293; conditions: HEK cell membrane vesicles with human MRP1, probe [3H]E2-17betaG; procedure, shortened: as §2
[5] = molecular target: T1, MRP1 (Multidrug resistance-associated protein 1); experiment: Inhibition of human MRP1-mediated uptake of [3H]E2-17betaG in HEK cell membrane vesicles at 10 uM by liquid scintillation counter; format: cell membranes, HEK293; conditions: HEK cell membrane vesicles with human MRP1, probe [3H]E2-17betaG; procedure, shortened: as §2
[6] = Octanol-water partition coefficient, log P of the compound in PBS at pH 7.4 after 1 hr by shake flask method; format: physicochemical
Procedure, shortened: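 Shake-flask method: saturated n-octanol solution shaken with an equal volume of PBS pH 7.4 for 3–5 min, then left to settle 1 h at 23 °C. Concentration in each layer measured spectrophotometrically.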

[7] = Normalized ratio of the compound assessed as ratio of PBA/AB in absence of LSN 335984 to ratio of PBA/AB in presence of LSN 335984 in MDCK2-MDR1 cells at 5 uM after 1 hr; format: ADME, cell-based, Canis lupus familiaris; conditions: dog, mdck-mdr1, 1 h
Procedure, shortened: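 MDCKII-MDR1 cells seeded at 50000 cells/cm² on Transwell filters, used on day 6. Preincubated 30 min with 4.3 mg/mL BSA in DPBSH, with or without 5 μM LSN 335984. Compound (5 μM) added to the apical or basolateral donor chamber and incubated 1 h at 37 °C with nutation. Donor and receiver samples quantified by LC-MS/MS. AB and BA permeabilities calculated. Normalized ratio is the BA/AB ratio without inhibitor divided by the ratio with inhibitor.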

P-glycoprotein (MDR1) [8] = experiment: P-glycoprotein-mediated transport in MDCK2-MDR1 cells assessed as permeability across apical to basolateral side at 5 uM after 1 hr; conditions: dog, MDCK-MDR1
P-glycoprotein (MDR1) [9] = experiment: P-glycoprotein-mediated transport in MDCK2-MDR1 cells assessed as permeability across basolateral to apical side at 5 uM after 1 hr; conditions: dog, MDCK-MDR1
[10] = molecular target: T1, MRP1 (Multidrug resistance-associated protein 1); experiment: Inhibition of human MRP1 mediated uptake of [3H]E2-17betaG in HEK cell membrane vesicles at 5 uM by liquid scintillation counting relative to control; format: cell membranes, HEK293; conditions: HEK cell membrane vesicles with human MRP1, probe [3H]E2-17betaG
Procedure, shortened: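 Inside-out vesicles from stably transfected HEK-MRP1 cells (2 μg protein) in Tris-sucrose buffer pH 7.4 with [³H]E₂17βG 400 nM, ATP or AMP 4 mM, MgCl₂ 10 mM, 3 min at 37 °C, compound at 5 μM; DMSO ≤1%; stopped by ice-cold dilution, rapid filtration, scintillation counting; ATP-dependent uptake = ATP minus AMP; duplicate wells.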

[11] = molecular target: T2, ATP-dependent translocase ABCB1 (Homo sapiens, UniProt P08183); experiment: Inhibition of VER-stimulated human His10-tagged P-gp ATPase activity expressed in BHK cells after 15 mins; format: cell-based
[12] = Inhibition of P-gp expressed in MDCK2-MDR1 cells by calcein AM accumulation assay; format: cell-based; conditions: MDCK-II
Procedure, shortened: as §1, with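 “min.” for “min. Fluorescence read at Ex 485/Em 530 nm. Signal expressed relative to 5 μM LSN 335984, taken as complete inhibition; vehicle 0.25% DMSO.”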

[13] = molecular target: T2, ATP-dependent translocase ABCB1; experiment: as §3; format: cell-based; conditions: bhk, 0.5 h; procedure, shortened: as §4
[14] = Inhibition of P-gp mediated [3H]VIN efflux in MDCK2-MDR1 cells by scintillation counter; format: cell-based; conditions: MDCK-II
Procedure, shortened: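 MDCKII-MDR1 monolayers on Transwell filters, used on day 6. Rinsed in DPBSH, then preincubated 30 min at 37 °C with compound ([…]) in BSA/DPBSH. [3H]vinblastine (0.25 μCi/mL) plus compound added basolaterally and fresh compound solution added apically. Apical buffer replaced every 10 min; apical radioactivity counted by scintillation. IC50 fitted.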

T1 sequence (P33527 whole entry): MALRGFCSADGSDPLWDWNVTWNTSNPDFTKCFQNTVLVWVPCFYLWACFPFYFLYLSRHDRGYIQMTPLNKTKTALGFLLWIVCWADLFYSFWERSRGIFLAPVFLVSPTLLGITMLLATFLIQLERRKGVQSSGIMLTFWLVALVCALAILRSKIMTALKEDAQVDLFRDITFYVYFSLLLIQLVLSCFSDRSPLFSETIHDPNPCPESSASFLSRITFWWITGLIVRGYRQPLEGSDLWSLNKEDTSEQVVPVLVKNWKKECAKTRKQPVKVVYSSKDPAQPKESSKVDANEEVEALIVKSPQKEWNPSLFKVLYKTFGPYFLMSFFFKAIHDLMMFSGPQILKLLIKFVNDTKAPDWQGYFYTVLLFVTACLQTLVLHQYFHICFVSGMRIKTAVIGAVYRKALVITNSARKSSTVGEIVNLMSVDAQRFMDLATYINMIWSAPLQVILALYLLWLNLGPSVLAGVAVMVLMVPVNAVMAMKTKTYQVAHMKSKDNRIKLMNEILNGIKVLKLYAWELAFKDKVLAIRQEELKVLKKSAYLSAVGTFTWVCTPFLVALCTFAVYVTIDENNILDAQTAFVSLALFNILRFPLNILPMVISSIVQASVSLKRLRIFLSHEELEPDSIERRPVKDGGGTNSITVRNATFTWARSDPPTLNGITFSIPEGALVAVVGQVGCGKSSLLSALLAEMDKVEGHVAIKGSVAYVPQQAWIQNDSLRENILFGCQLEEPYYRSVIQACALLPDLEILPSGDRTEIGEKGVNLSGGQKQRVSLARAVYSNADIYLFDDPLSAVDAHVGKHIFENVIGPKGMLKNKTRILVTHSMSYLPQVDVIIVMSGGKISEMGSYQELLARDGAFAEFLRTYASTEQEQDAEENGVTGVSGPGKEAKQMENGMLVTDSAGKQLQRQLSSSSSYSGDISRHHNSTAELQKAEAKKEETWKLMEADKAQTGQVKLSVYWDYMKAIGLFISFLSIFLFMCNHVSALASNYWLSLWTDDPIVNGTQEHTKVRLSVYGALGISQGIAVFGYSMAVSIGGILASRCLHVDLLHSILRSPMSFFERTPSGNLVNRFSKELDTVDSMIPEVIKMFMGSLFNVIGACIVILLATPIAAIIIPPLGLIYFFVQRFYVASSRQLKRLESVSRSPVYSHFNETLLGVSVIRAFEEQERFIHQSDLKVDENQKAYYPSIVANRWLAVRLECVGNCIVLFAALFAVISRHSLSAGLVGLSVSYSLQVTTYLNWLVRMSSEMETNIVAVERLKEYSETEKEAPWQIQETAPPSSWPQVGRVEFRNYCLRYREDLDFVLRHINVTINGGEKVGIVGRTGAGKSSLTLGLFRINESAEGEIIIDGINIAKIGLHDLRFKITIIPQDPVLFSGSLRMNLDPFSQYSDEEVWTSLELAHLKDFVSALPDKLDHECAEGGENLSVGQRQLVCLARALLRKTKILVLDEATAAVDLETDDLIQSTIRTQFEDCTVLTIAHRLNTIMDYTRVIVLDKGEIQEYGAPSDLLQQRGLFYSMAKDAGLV
P-gp (ABCB1), sequence (P08183 whole entry): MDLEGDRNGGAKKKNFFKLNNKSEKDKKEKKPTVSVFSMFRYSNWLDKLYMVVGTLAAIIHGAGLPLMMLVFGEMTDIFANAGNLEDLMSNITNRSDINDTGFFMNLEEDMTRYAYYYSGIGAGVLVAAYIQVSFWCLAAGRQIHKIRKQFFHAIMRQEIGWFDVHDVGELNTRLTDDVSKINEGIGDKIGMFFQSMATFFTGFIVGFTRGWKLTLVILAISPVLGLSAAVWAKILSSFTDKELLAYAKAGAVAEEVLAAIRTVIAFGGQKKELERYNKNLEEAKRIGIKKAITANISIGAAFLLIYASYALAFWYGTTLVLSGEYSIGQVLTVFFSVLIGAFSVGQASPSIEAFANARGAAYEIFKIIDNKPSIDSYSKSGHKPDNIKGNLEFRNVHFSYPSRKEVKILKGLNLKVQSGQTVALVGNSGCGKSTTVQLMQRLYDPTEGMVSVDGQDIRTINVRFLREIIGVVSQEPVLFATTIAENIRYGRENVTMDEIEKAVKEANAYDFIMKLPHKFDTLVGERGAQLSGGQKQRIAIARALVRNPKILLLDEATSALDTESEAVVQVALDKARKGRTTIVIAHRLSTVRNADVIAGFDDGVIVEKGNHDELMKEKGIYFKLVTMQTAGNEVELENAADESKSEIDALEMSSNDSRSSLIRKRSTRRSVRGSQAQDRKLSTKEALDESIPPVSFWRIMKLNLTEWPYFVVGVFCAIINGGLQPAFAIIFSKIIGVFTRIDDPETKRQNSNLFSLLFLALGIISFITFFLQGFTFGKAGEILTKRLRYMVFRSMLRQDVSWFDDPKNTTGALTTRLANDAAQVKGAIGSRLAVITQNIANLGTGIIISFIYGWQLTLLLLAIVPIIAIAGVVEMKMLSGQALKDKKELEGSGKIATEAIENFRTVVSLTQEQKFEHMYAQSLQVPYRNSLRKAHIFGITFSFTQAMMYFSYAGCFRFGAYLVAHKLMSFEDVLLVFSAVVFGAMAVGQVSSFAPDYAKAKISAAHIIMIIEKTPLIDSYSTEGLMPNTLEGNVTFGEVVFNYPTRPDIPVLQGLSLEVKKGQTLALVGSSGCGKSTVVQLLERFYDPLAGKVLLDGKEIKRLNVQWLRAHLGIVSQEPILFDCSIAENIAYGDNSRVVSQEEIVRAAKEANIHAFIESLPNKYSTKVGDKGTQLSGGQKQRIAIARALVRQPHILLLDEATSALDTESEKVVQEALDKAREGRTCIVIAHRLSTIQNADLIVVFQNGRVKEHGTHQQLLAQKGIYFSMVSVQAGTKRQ
T2 sequence (P08183 whole entry): as above

What does the source list for `CC(C)(C)c1cc(-c2ccc(C(=S)N3CCCCC3)s2)cc(C(C)(C)C)[s+]1`?
inhibition (MDCK-II [1]): 3.6%; inhibition (MDCK-II [2]): 27% and < 7%

Which inhibition at 30 µM [3] does the source give for `CN(C)c1ccc(-c2cc(-c3ccccc3)cc(C(C)(C)C)[s+]2)cc1` here?
Its inhibition at 30 µM is 50%.

What about the fold induction at 0.5 h (P-gp (ABCB1)) of the same compound?
Its fold induction at 0.5 h is 6.9.

What does the source list for `CC(C)(C)c1cc(-c2ccc(C(=S)N3CCCCC3)s2)cc(C(C)(C)C)[s+]1.[Cl-]`?
inhibition at 1 µM [4]: 0%; fold induction at 0.5 h (P-gp (ABCB1)): 3.7; inhibition at 10 µM [5]: 32%; logD at 1 h [6]: 0.7; Ratio [7]: 15; Papp A-B at 1 h, 5 µM (P-glycoprotein (MDR1) [8]): 0.18 ×10⁻⁶ cm/s; Papp B-A at 1 h, 5 µM (P-glycoprotein (MDR1) [9]): 30 ×10⁻⁶ cm/s

Which results are given for `Nc1ccc(-c2cc(-c3ccc(N4CCOCC4)cc3)cc(-c3ccccc3)[te+]2)cc1`?
inhibition at 30 µM [3]: 96%; fold induction at 0.5 h (P-gp (ABCB1)): 4.5

With `Cc1cc(-c2ccccc2)[s+]c(-c2ccccc2)c1` as the compound, how does the inhibition at 1 µM [4] read?
The inhibition at 1 µM was 0%.

With `CCN(CC)C(=O)c1ccccc1-c1cc(C(C)(C)C)[te+]c(C(C)(C)C)c1` as the compound, how does the inhibition at 30 µM [3] read?
Its inhibition at 30 µM is 45%.

And the fold induction at 0.5 h (P-gp (ABCB1))?
The fold induction at 0.5 h was 6.9.

For `Cc1cc(-c2ccc(N(C)C)cc2)cc(-c2ccc(N(C)C)cc2)[se+]1`, which inhibition at 1 µM [4] is on record?
Its inhibition at 1 µM is 15%.

And the fold induction at 0.5 h (P-gp (ABCB1))?
Its fold induction at 0.5 h is 1.4.

Which results are given for `CC(C)(C)c1cc(-c2ccccc2)cc(C(C)(C)C)[s+]1`?
inhibition at 30 µM [3]: 33%; fold induction at 0.5 h (P-gp (ABCB1)): 2.9; inhibition (MDCK-II [1]): 0%; inhibition (MDCK-II [2]): 1%

With `CC(C)(C)c1cc(-c2ccc(C(=O)O)s2)cc(C(C)(C)C)[se+]1` as the compound, how does the inhibition at 5 µM [10] read?
The inhibition at 5 µM was 15%.

What about the fold induction at 0.5 h (P-gp (ABCB1)) of the same compound?
Its fold induction at 0.5 h is < 1.4.

And the IC50 [11]?
The IC50 was 111 µM.

Which results are given for `CN(C)c1ccc(-c2cc(-c3ccc(C(=O)N4CCCCC4)s3)cc(C(C)(C)C)[s+]2)cc1.F[P-](F)(F)(F)(F)F`?
inhibition at 1 µM [4]: 0%; fold induction at 0.5 h (P-gp (ABCB1)): 6.6; inhibition at 10 µM [5]: 59%; logD at 1 h [6]: 1.4; IC50 [12]: 18 µM; Ratio [7]: 4; Papp A-B at 1 h, 5 µM (P-glycoprotein (MDR1) [8]): 0.56 ×10⁻⁶ cm/s; Papp B-A at 1 h, 5 µM (P-glycoprotein (MDR1) [9]): 2.2 ×10⁻⁶ cm/s

For `CCN(CC)C(=O)c1ccccc1-c1cc(C(C)(C)C)[s+]c(C(C)(C)C)c1`, which inhibition at 30 µM [3] is on record?
Its inhibition at 30 µM is 34%.

And the fold induction at 0.5 h (P-gp (ABCB1))?
Its fold induction at 0.5 h is 7.9.

And the inhibition (MDCK-II [1])?
Its inhibition is 0%.

And the inhibition (MDCK-II [2])?
Its inhibition is 0%.

For `CC(C)(C)c1cc(-c2ccc(C(=S)N3CCCCC3)s2)cc(C(C)(C)C)[s+]1.F[P-](F)(F)(F)(F)F`, which inhibition at 30 µM [3] is on record?
Its inhibition at 30 µM is 71%.

What about the “fold change (FC)” value [13] of the same compound?
The value was 4.4.

With `CN(C)c1ccc(-c2cc(-c3ccc(C(=S)N4CCCCC4)s3)cc(-c3ccc(N(C)C)cc3)[s+]2)cc1.[Cl-]` as the compound, how does the inhibition at 1 µM [4] read?
The inhibition at 1 µM was 25%.

And the fold induction at 0.5 h (P-gp (ABCB1))?
The fold induction at 0.5 h was 5.7.

And the inhibition at 10 µM [5]?
Its inhibition at 10 µM is 81%.

What about the logD at 1 h [6] of the same compound?
The logD at 1 h was 1.6.

What about the IC50 [12] of the same compound?
Its IC50 is 34 µM.

What about the IC50 [14] of the same compound?
The IC50 was 6.6 µM.

And the Ratio [7]?
The Ratio was 8.

What about the Papp A-B at 1 h, 5 µM (P-glycoprotein (MDR1) [8]) of the same compound?
The Papp A-B at 1 h, 5 µM was 0.11 ×10⁻⁶ cm/s.

And the Papp B-A at 1 h, 5 µM (P-glycoprotein (MDR1) [9])?
Its Papp B-A at 1 h, 5 µM is 1.6 ×10⁻⁶ cm/s.

With `Cc1cc(C(C)(C)C)[se+]c(C(C)(C)C)c1` as the compound, how does the inhibition at 30 µM [3] read?
Its inhibition at 30 µM is 0%.

For `CN(C)c1ccc(-c2cc(-c3ccc(C(=O)O)s3)cc(C(C)(C)C)[s+]2)cc1`, which inhibition at 30 µM [3] is on record?
Its inhibition at 30 µM is 96%.

What about the fold induction at 0.5 h (P-gp (ABCB1)) of the same compound?
Its fold induction at 0.5 h is 13.

For `CN(C)c1ccc(-c2cc(-c3ccc(C(=S)N4CCCCC4)s3)cc(C(C)(C)C)[s+]2)cc1.[Cl-]`, which inhibition at 1 µM [4] is on record?
The inhibition at 1 µM was 36%.

And the inhibition at 30 µM [3]?
Its inhibition at 30 µM is 93%.

And the fold induction at 0.5 h (P-gp (ABCB1))?
Its fold induction at 0.5 h is 5.2.

And the inhibition (MDCK-II [1])?
Its inhibition is 31%.

And the inhibition (MDCK-II [2])?
The inhibition was 74%.

And the inhibition at 10 µM [5]?
The inhibition at 10 µM was 93%.

And the logD at 1 h [6]?
The logD at 1 h was 2.1.

What about the IC50 [12] of the same compound?
Its IC50 is 38 µM.

What about the IC50 [14] of the same compound?
Its IC50 is 11.5 µM.

What about the Ratio [7] of the same compound?
The Ratio was 705.

And the Papp A-B at 1 h, 5 µM (P-glycoprotein (MDR1) [8])?
The Papp A-B at 1 h, 5 µM was 0.03 ×10⁻⁶ cm/s.

What about the Papp B-A at 1 h, 5 µM (P-glycoprotein (MDR1) [9]) of the same compound?
The Papp B-A at 1 h, 5 µM was 32 ×10⁻⁶ cm/s.

Which inhibition at 30 µM [3] does the source give for `CC(C)(C)c1cc(-c2ccc(C(=S)N3CCCCC3)s2)cc(C(C)(C)C)[se+]1` here?
The inhibition at 30 µM was 81%.

What about the fold induction at 0.5 h (P-gp (ABCB1)) of the same compound?
The fold induction at 0.5 h was 4.3.
